Rows were chosen to be rich in hits. Some 3.5% of all compounds tested hit in one or more screens of this group.
FN deposition inh – fibronectin deposition inhibition; AH1F fibroblasts, Alexa488-fibronectin deposition fluorescence, overnight; inhibition, % at 12.6 µM; actives 0.086% (n = 350,000); AID 743247;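 active = mean inhibition across replicates of 30% or more, regardless of how many single replicates reach that level; inconclusive = mean under 30% yet at least half of replicates reach 30%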;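 also: positive control wells lacked labelled fibronectin entirely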
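Material: AH1F fibroblast monolayer depositing Alexa488-labelled fibronectin into matrix / Amount: 10000 AH1F cells per well / Signal: fluorescence 485/525 nm / Medium: DMEM, 2% serum / Compound: single dose, pinned / Incubation: 1 h cell adhesion before compound, then overnight fibronectin incubation / Reagent: Alexa488-FN, 24 nM final / Read-out: inhibition of fibronectin deposition signal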
Ecoli rRNA inh – inhibits bacterial ribosomal RNA function over humanized ribosomes; E. coli WT GFP vs humanized-ribosome RFP mutants, fluorescence, 24 h; active compounds read low; DMSO median 0, no signal -100; GFP signal change (wild-type ribosome), % (test concentration not listed); actives 1.6% (n = 350,000);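 active = significant combined selectivity score with lowered wild-type GFP, culture density cut under 30%, mutant RFP and density less affected; inactive = any of these conditions unmet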
HIV Env fusion – HIV envelope-mediated fusion inhibition; HeLa-JRFL Env/CEM21 cell fusion, luciferase; inhibition, % at 12.3 µM; actives 1.1% (n = 360,000); AID 651610;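 active = mean replicate inhibition score of at least 50 and every replicate individually at or above 50; inconclusive = only one of the two criteria met; inactive = mean below 50 and not all replicates reaching 50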;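 also: 0% = plate neutral controls and 100% = maraviroc near 300 nM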
PGC1a acetyl inh – modulators of PGC1a acetylation. U2OS PGC1a acetylation, AlphaScreen anti-acetyl-lysine; with virally co-expressed GCN5 acetyltransferase. inhibition, % at 15.6 µM. actives 0.17% (n = 350,000). AID 651687;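 active = every replicate shows inhibition of at least 40%; inconclusive = mean inhibition at least 40% but some replicate below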;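 also: 0% = neutral control wells and 100% = positive control wells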
PglD inh – blocks C. jejuni PglD acetyltransferase activity; purified PglD enzyme, DTNB colorimetric CoA detection; inhibition, % at 12.5 µM; actives 0.098% (n = 360,000); AID 602405; in the data active = inhibition above about 16%, passing the limit was not always enough; inconclusive = no clear call, values can overlap the other calls
DENV2 CPE rescue – protects cells from dengue virus 2 cytopathic effect. actives 1.7% (n = 350,000). DENV2-infected cells, cytopathic effect rescue, plate reader. AID 651640. CPE inhibition, % at 9.99 µM; in the data active = CPE inhibition above about 20%, passing the limit was not always enough; inconclusive = no clear call, values can overlap the other calls; tested in BHK-21 cells;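 also: 0% = median of neutral control wells and 100% = median of positive control wells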
Active calls of the source: *; i = inactive; ? = inconclusive; / = not tested or not shown; [ ] = another dose, or the depositor's remark.

SMILES | FN deposition inh | Ecoli rRNA inh | HIV Env fusion | PGC1a acetyl inh | PglD inh | DENV2 CPE rescue
C=C(C)C(=O)N1CC2(CC(c3cccc(NC(=O)/C=C\C)c3)=NO2)C[C@H]1C(N)=O (stereo partly drawn) | 1.8 | 0.5 | -26.5 | 2.7 | -2.2 | 127.6*
Cc1ccc(S(=O)(=O)Nc2ccc3c(c2)C(=O)N([C@H](C)CO)C[C@@H](C)[C@H](CN(C)C(=O)NC2CCCCC2)O3)cc1 | / | -1.3 | / | -2.3 | -2.0 | 40.8*
COCC(=O)N1C[C@@H](C)[C@@H](OC)CN(C)C(=O)c2cc(NC(=O)C3CCC3)ccc2OC[C@@H]1C | -7.9 | 1.9 | 3.9[16.7 µM] | 5.5 | / | /
Clc1ccc(CN(Cc2ccccc2)C(c2cccs2)c2nnnn2C2CCCC2)cc1 (stereo not drawn) | 13.7 | / | 93.7* | / | 2.5 | /
O=[S@]1Oc2ccccc2-c2ccccc21 | 4.1 | -13.8 | -17.8 | 19.1 | 2.4 | 67.5*
C=CCc1c(C)nc2c(C)cccc2c1SC(=N)N | -12.7 | -22.5* | 29.7 | -11.3 | -1.0 | -1.6
Nc1ccccc1N1C(=O)c2cccc3cccc(c23)C1=O | -4.5 | -0.6 | -160.6 | -1.3 | 3.4 | -0.2
C[C@H]1CN([C@@H](C)CO)C(=O)Cc2cc(NC(=O)Nc3ccccc3)ccc2O[C@H]1CN(C)S(=O)(=O)c1ccccc1 | / | / | 70.0*[16.7 µM] | 4.1 | 0.2 | -2.2
C[C@H](CO)N1C[C@H](C)[C@@H](CN(C)Cc2ccc(Oc3ccccc3)cc2)Oc2c(NC(=O)C3CCCCC3)cccc2C1=O | / | 3.0 | / | -28.3 | -6.1 | 2.8
CN(C)CC#Cc1ccc([C@@H]2[C@H](CO)N3C(=O)CN(C(=O)c4ccccc4)C[C@@H]23)cc1 | / | 6.8 | / | -4.6 | / | -2.4
C[C@H](NC(=O)C[C@@H]1C[C@H]2c3cc(NC(=O)C4CCC4)ccc3O[C@H]2[C@@H](CO)O1)c1ccccc1 | -9.4 | -3.4 | / | -9.0 | -1.9 | -1.3
COc1ccc2nc(SCC(=O)Nc3ccccc3OC)[nH]c2c1 | 0.8 | -24.1* | 15.3 | / | / | 1.0
COc1cccc(-c2ccc3c(c2)[C@@H]2[C@@H](CCN2C(=O)C2CCCCC2)[C@H](CO)N3)c1 | -2.7 | -9.1 | / | -11.0 | / | -25.0
CC(=O)c1c(O)cc2c3c1OC(C)(C)C1CCC(C)(CC31)O2 (stereo not drawn) | -4.8 | -6.5 | 68.9* | 4.6 | -1.2 | -0.6
COC(=O)NCc1ccc(CNC(=O)OC)cc1 | / | / | / | / | -4.6 | /
CO[C@@H]1CN(C)C(=O)c2cc(NC(=O)c3ccc4c(c3)OCO4)ccc2OC[C@@H](C)N(CC2CC2)C[C@H]1C | / | -2.7 | 2.6[16.7 µM] | 104.6* | 6.5 | 0.3
C[C@H](NC(=O)C1CCN(S(=O)(=O)c2ccccc2)CC1)C(=O)NCc1cccnc1 | -10.9 | 7.7 | -8.6 | -4.8 | 0.4 | 37.3*
C[C@@H]1CN([C@H](C)CO)C(=O)c2cc(NC(=O)Cc3ccccc3)ccc2O[C@@H]1CN(C)Cc1ccc2c(c1)OCO2 | / | 3.6 | 0.1[16.7 µM] | -4.3 | 11.3 | 9.3
O=C(CCn1cncn1)N1CCCC(N2CCN(c3ccc(F)cc3)CC2)C1 (stereo not drawn) | 0.4 | 2.7 | -1.8 | 3.2 | 2.9 | 43.3*
N#Cc1cccc(OCCCN2CCC(C(O)(c3ccccc3)c3ccccc3)CC2)c1 | -0.4 | -43.8 | -14.9 | / | / | -0.6
O=C(CN1CCOCC1)NCC[C@@H]1CC[C@H](NC(=O)c2ccc3c(c2)OCO3)[C@H](CO)O1 | 2.5 | 3.2 | 9.0[16.7 µM] | 7.1 | -1.4 | -12.2
COCOCCn1cc(CN2CCS(=O)(=O)N(Cc3ccc(-c4ccc(Cl)cc4)cc3)C(C)C2=O)nn1 (stereo not drawn) | -3.5 | / | 57.4* | -8.1 | -3.7 | 9.3
CCC(=O)N1C[C@H](C)[C@H](OC)CN(C)C(=O)c2ccc(NC(=O)c3cnccn3)cc2OC[C@H]1C | 17.7 | -1.3 | / | 5.9 | 3.1 | 0.3
Cc1ccc(S(=O)(=O)N(C)C[C@@H]2Oc3ccc(NC(=O)C4CCCCC4)cc3CC(=O)N([C@@H](C)CO)C[C@@H]2C)cc1 | / | -0.5 | 78.9*[16.7 µM] | 4.5 | 7.1 | -4.3
COc1cccc(-n2c(Cc3cc(=O)[nH]c(=O)[nH]3)nnc2SCC(=O)N2CCCCCC2)c1 | -0.4 | 3.2 | -18.2 | 6.6 | 5.1 | 68.6*
SMILES | FN deposition inh | Ecoli rRNA inh | HIV Env fusion | PGC1a acetyl inh | PglD inh | DENV2 CPE rescue
CO[C@H]1CN(C)C(=O)c2ccc(NS(C)(=O)=O)cc2OC[C@@H](C)N(Cc2ccccn2)C[C@@H]1C | -1.1 | -2.2 | 5.3[16.7 µM] | -5.5 | 2.0 | /
COC(=O)c1cc(NC(=O)CN(c2cccc(OC)c2)S(=O)(=O)c2ccccc2)ccc1Cl | 3.7 | 0.9 | / | -15.1 | -0.1 | 3.1
Cc1cc(NC(=O)COC(=O)c2ccccc2S(=O)(=O)N(C)c2ccccc2)no1 | / | -32.6* | 3.0 | -7.8 | / | -4.9
C[C@H]1CN([C@@H](C)CO)C(=O)c2cc(NC(=O)CCCCCC(=O)Nc3ccccc3N)ccc2O[C@H]1CN(C)Cc1ccncc1 | / | 4.4 | 3.6[16.7 µM] | 3.4 | 2.3 | -12.9
CCCCN(CCCC)C(=O)C1(P(=O)(c2ccccc2)c2ccccc2)CCC1 | -7.7 | -32.1 | 60.3* | 12.1 | 3.7 | 3.1
Cc1cc(C)c(C#N)c(SCS(=O)Cc2ccc(Cl)cc2)n1 (stereo not drawn) | / | -44.4* | / | 2.0 | -5.0 | -2.7
CCCc1sc(N/N=C/c2ccccn2)nc1-c1ccc(F)cc1 | / | / | / | -15.1 | -4.2 | /
O=C(NC(=S)N1CCCCC1)c1cccs1 | 2.0 | / | 9.7 | / | / | /
COc1cccc(NC(=O)c2nn(C)c(C(=O)Nc3cccc(OC)c3)c2[N+](=O)[O-])c1 | 0.7 | -39.6* | -5.2 | / | -1.5 | -4.0
CCOC(=O)[C@@H]1[C@H]2COc3ccc(Br)cc3[C@@H]2N2C(=O)N(c3ccc(F)cc3)C(=O)[C@@]12C | 3.2 | 0.0 | 99.9* | -4.8 | -4.5 | -15.5
C[C@@H]1CN([C@H](C)CO)C(=O)Cc2cc(NC(=O)CCCCCC(=O)Nc3ccccc3N)ccc2O[C@@H]1CN(C)Cc1ccncc1 | / | -3.3 | -1.5[16.7 µM] | -2.1 | -0.2 | 4.6

Screening results deposited in PubChem BioAssay by Broad Institute.
